In ChEMBL document CHEMBL2390929, “New nitric oxide donating 1,2,4-triazole/oxime hybrids: synthesis, investigation of anti-inflammatory, ulceroginic liability and antiproliferative activities” (Bioorg Med Chem, 2013):

What was measured:
[1] = system: NCI-H460; assay: Cytotoxicity against human NCI-H460 cells assessed as cell growth at 10^-5 M after 48 hrs by SRB assay; type: functional; conditions: NCI-H460, 48 h, read-out: Activity
How it was run: (§1)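 NCI 60-cell-line primary one-dose screen across nine tumour subpanels. Compound added at a single concentration of 10^-5 M and cultures incubated 48 h. Endpoint was sulforhodamine B protein staining read spectrophotometrically, with growth expressed as percent of untreated control cells.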

[2] = system: NCI/ADR-RES; assay: Cytotoxicity against human NCI/ADR-RES cells assessed as cell growth at 10^-5 M after 48 hrs by SRB assay; type: functional; conditions: read-out: Activity; how it was run: as §1
[3] = system: SN12C; assay: Cytotoxicity against human SN12C cells assessed as cell growth at 10^-5 M after 48 hrs by SRB assay; type: functional; conditions: read-out: Activity
How it was run: (§2)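 NCI-60 one-dose screen across nine tumour subpanels. Each agent added once at 10^-5 M, cultures incubated 48 h. Endpoint is sulforhodamine B protein staining read spectrophotometrically. Output is percent growth of treated cells relative to untreated controls.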

[4] = Induction of nitric oxide release in phosphate buffer at pH 7.4 at 0.1 mM after 4 hrs by Griess method in presence of 0.5 mM of N-acetylcysteine; type: physicochemical; conditions: pH 7.4, 4 h, 100 µM
How it was run: (§3)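 Compound in DMF diluted to final 10^-4 M in 1:1 50 mM phosphate buffer pH 7.4/MeOH with 5×10^-4 M N-acetylcysteine, 37 °C. Aliquot mixed with Griess reagent, 10 min at room temperature, A546 read. Nitrite quantified against sodium nitrite standards (10–80 nmol/mL); NO expressed as mol/mol. n = 4 reaction mixtures per compound.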

[5] = system: OVCAR-8; assay: Cytotoxicity against human OVCAR8 cells assessed as cell growth at 10^-5 M after 48 hrs by SRB assay; type: functional; conditions: OVCAR-8, 48 h, read-out: Activity; how it was run: as §1
[6] = system: SK-MEL-28; assay: Cytotoxicity against human SK-MEL-28 cells assessed as cell growth at 10^-5 M after 48 hrs by SRB assay; type: functional; conditions: SK-MEL-28, 48 h, read-out: Activity; how it was run: as §2
[7] = system: Rattus norvegicus; assay: Antiinflammatory activity in albino rat assessed as inhibition of carrageenan-induced paw edema at 0.28 mmol/kg, po after 4 hrs relative to control; type: functional
How it was run: (§4)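 Adult male albino rats (120–140 g), four per group, fasted 24 h with water allowed. Test agent suspended in 0.5% w/v aqueous CMC and given orally at 0.28 mmol/kg; controls received CMC alone. After 30 min, 0.1 mL fresh 1% carrageenan in saline was injected subplantar into the right hind paw and saline into the left. Paw thickness was measured by Vernier caliper; % inhibition = [(VR−VL)control − (VR−VL)treated]/(VR−VL)control ×100. Mean ± SEM, one-way ANOVA.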

[8] = system: HL-60(TB); assay: Cytotoxicity against human HL-60(TB) cells assessed as cell growth at 10^-5 M after 48 hrs by SRB assay; type: functional; conditions: HL-60, 48 h, read-out: Activity
How it was run: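 NCI 60-cell-line one-dose screen: compound added to cultures at a single concentration of 10^-5 M, incubated 48 h. End point by sulforhodamine B protein staining, read spectrophotometrically. Value is percent growth of treated cells relative to untreated control cells.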

[9] = system: OVCAR-4; assay: Cytotoxicity against human OVCAR4 cells assessed as cell growth at 10^-5 M after 48 hrs by SRB assay; type: functional; conditions: OVCAR-4, 48 h, read-out: Activity; how it was run: as §1
[10] = system: SK-OV-3; assay: Cytotoxicity against human SKOV3 cells assessed as cell growth at 10^-5 M after 48 hrs by SRB assay; type: functional; conditions: SK-OV-3, 48 h, read-out: Activity; how it was run: as §2
[11] = system: IGROV-1; assay: Cytotoxicity against human IGROV1 cells assessed as cell growth at 10^-5 M after 48 hrs by SRB assay; type: functional; conditions: IGROV-1, 48 h, read-out: Activity; how it was run: as §1
[12] = system: LOX IMVI; assay: Cytotoxicity against human LOXIMVI cells assessed as cell growth at 10^-5 M after 48 hrs by SRB assay; type: functional; conditions: read-out: Activity; how it was run: as §1
[13] = system: T47D; assay: Cytotoxicity against human T47D cells assessed as cell growth at 10^-5 M after 48 hrs by SRB assay; type: functional; conditions: read-out: Activity; how it was run: as §2
[14] = system: OVCAR-3; assay: Cytotoxicity against human OVCAR3 cells assessed as cell growth at 10^-5 M after 48 hrs by SRB assay; type: functional; conditions: OVCAR-3, 48 h, read-out: Activity; how it was run: as §1
[15] = system: Rattus norvegicus; assay: Gastrointestinal toxicity in albino rat assessed as ulcer index at 0.28 mmol/kg, po (reference value: 0.60 +/- 0.05); type: organism-based; conditions: in vivo
[16] = system: 786-0; assay: Cytotoxicity against human 786-0 cells assessed as cell growth at 10^-5 M after 48 hrs by SRB assay; type: functional; conditions: 786-0, 48 h, read-out: Activity; how it was run: as §1
[17] = system: SK-MEL-2; assay: Cytotoxicity against human SK-MEL-2 cells assessed as cell growth at 10^-5 M after 48 hrs by SRB assay; type: functional; conditions: SK-MEL-2, 48 h, read-out: Activity; how it was run: as §1
[18] = system: Rattus norvegicus; assay: Antiinflammatory activity in albino rat assessed as inhibition of carrageenan-induced paw edema at 0.28 mmol/kg, po after 5 hrs relative to control; type: functional; how it was run: as §4
[19] = system: NCI-H23; assay: Cytotoxicity against human NCI-H23 cells assessed as cell growth at 10^-5 M after 48 hrs by SRB assay; type: functional; conditions: NCI-H23, 48 h, read-out: Activity; how it was run: as §1
[20] = system: SF-539; assay: Cytotoxicity against human SF539 cells assessed as cell growth at 10^-5 M after 48 hrs by SRB assay; type: functional; conditions: SF-539, 48 h, read-out: Activity; how it was run: as §1
[21] = system: DU-145; assay: Cytotoxicity against human DU145 cells assessed as cell growth at 10^-5 M after 48 hrs by SRB assay; type: functional; conditions: DU-145, 48 h, read-out: Activity; how it was run: as §1
[22] = system: M14; assay: Cytotoxicity against human M14 cells assessed as cell growth at 10^-5 M after 48 hrs by SRB assay; type: functional; conditions: M14, 48 h, read-out: Activity; how it was run: as §1
[23] = system: UACC-62; assay: Cytotoxicity against human UACC62 cells assessed as cell growth at 10^-5 M after 48 hrs by SRB assay; type: functional; conditions: UACC-62, 48 h, read-out: Activity; how it was run: as §2
[24] = system: A549; assay: Cytotoxicity against human A549 cells assessed as cell growth at 10^-5 M after 48 hrs by SRB assay; type: functional; conditions: A549, 48 h, read-out: Activity; how it was run: as §1
[25] = system: HCT-15; assay: Cytotoxicity against human HCT15 cells assessed as cell growth at 10^-5 M after 48 hrs by SRB assay; type: functional; conditions: HCT-15, 48 h, read-out: Activity; how it was run: as §1
[26] = system: SK-MEL-5; assay: Cytotoxicity against human SK-MEL-5 cells assessed as cell growth at 10^-5 M after 48 hrs by SRB assay; type: functional; conditions: SK-MEL-5, 48 h, read-out: Activity; how it was run: as §2
[27] = Induction of nitric oxide release in phosphate buffer at pH 7.4 at 0.1 mM after 2 hrs by Griess method in presence of 0.5 mM of N-acetylcysteine; type: physicochemical; conditions: pH 7.4, 2 h, 100 µM; how it was run: as §3
[28] = system: Rattus norvegicus; assay: Antiinflammatory activity in albino rat assessed as inhibition of carrageenan-induced paw edema at 0.28 mmol/kg, po after 3 hrs relative to control; type: functional; how it was run: as §4
[29] = system: HOP-62; assay: Cytotoxicity against human HOP62 cells assessed as cell growth at 10^-5 M after 48 hrs by SRB assay; type: functional; conditions: HOP-62, 48 h, read-out: Activity; how it was run: as §1

| Compound | growth at 10 µM [1] | growth at 10 µM [2] | growth at 10 µM [3] | Activity [4] | growth at 10 µM [5] | growth at 10 µM [6] | inhibition in vivo at 280 µmol/kg [7] | growth at 10 µM [8] | growth at 10 µM [9] | growth at 10 µM [10] | growth at 10 µM [11] | growth at 10 µM [12] | growth at 10 µM [13] | growth at 10 µM [14] | UI [15] | growth at 10 µM [16] | growth at 10 µM [17] | inhibition in vivo at 280 µmol/kg [18] | growth at 10 µM [19] | growth at 10 µM [20] | further results |
| --- | --- | --- | --- | --- | --- | --- | --- | --- | --- | --- | --- | --- | --- | --- | --- | --- | --- | --- | --- | --- | --- |
| COc1cc(-c2nnc(SC/C(=N/O)c3ccccc3)n2-c2ccccc2)cc(OC)c1OC | 110% | 98.8% | 95.8% | 0.14 mol/mol | 98.3% | 90.3% | 76% | 81.1% | 84.8% | 110% | 99% | 91.7% | 88.8% | 114% | 5.52 | 94.7% | 98.3% | 68% | 92.5% | 102% | growth at 10 µM [21]: 123%; growth at 10 µM [22]: 108%; growth at 10 µM [23]: 84%; growth at 10 µM [24]: 94.7%; growth at 10 µM [25]: 99.1%; growth at 10 µM [26]: 84.6%; Activity [27]: 0.11 mol/mol; inhibition in vivo at 280 µmol/kg [28]: 64%; growth at 10 µM [29]: 101% |
| C=CCn1c(SC/C(=N\O)c2ccccc2)nnc1-c1ccc(OC)c(OC)c1 | 105% | 93% | 98.2% | 0.17 mol/mol | 96.8% | 99% | 78% | 72.3% | 91% | 110% | 97.6% | 88.2% | 90.4% | 110% | 1.82 | 119% | 100% | 69% | 91.5% | 95.6% | growth at 10 µM [21]: 114%; growth at 10 µM [22]: 123%; growth at 10 µM [23]: 99.9%; growth at 10 µM [24]: 98.1%; growth at 10 µM [25]: 99%; growth at 10 µM [26]: 101%; Activity [27]: 0.15 mol/mol; inhibition in vivo at 280 µmol/kg [28]: 58%; growth at 10 µM [29]: 92.2% |
| CCn1c(SC/C(=N/O)c2ccccc2)nnc1-c1ccccc1 | 102% | 103% | 88.5% | 0.13 mol/mol | 111% | 106% | 73% | 103% | 85.5% | 89.7% | 106% | 104% | 120% | 121% | 1.78 | 105% | 108% | 71% | 103% | 93.7% | growth at 10 µM [21]: 107%; growth at 10 µM [22]: 109%; growth at 10 µM [23]: 86.2%; growth at 10 µM [24]: 101%; growth at 10 µM [25]: 101%; growth at 10 µM [26]: 100%; Activity [27]: 0.08 mol/mol; inhibition in vivo at 280 µmol/kg [28]: 72%; growth at 10 µM [29]: 111% |
